Data on 14 compounds can be found in ChEMBL document CHEMBL1129735, “High-affinity alpha-aminobutyric acid A/benzodiazepine ligands: synthesis and structure-activity relationship studies of a new series of tetracyclic imidazoquinoxalines” (J Med Chem, 1996).

For assay [1], the target named is GABA-A receptor; anion channel (Rattus norvegicus) (UniProt O09028+P15431+P18506+P18508+P19969+P20236+P23574+P23576+P28471+P28473+P30191+P62813+P63079+P63138+Q91ZM7+Q9ES14). The assay is described as follows: Binding to GABA-A receptor complex relative to TBPS binding to picrotoxin convulsant site. In kind it is functional. The method in brief:
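Rat brain membranes ([…]) with 2 nM [35S]TBPS in 1 M NaCl, 10 mM Tris/HCl pH 7.4, 120 min at 24 °C; drugs added from methanol (≤0.2%, constant). Filtration read-out, nonspecific binding with 2 mM unlabeled TBPS.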

Assay [2] addresses GABA A receptor alpha-6/beta-2/gamma-2 (Rattus norvegicus, UniProt P18508+P30191+P63138). The assay is described as follows: Displacement of [3H]-Ro- 15-4513 from alpha-6 beta2 gamma2 subunits of Rat GABA-A receptor expressed in Sf-9 insect cell membranes.
Assay [3] concerns the target GABA-A receptor; alpha-1/beta-2/gamma-2 (Homo sapiens) (UniProt P14867+P47870+P18507). Briefly: In vitro efficacy for GABA-A alpha-1-beta-2-gamma-2 subtype expressed in A293 cells in Cl- current assay. The following applies: Rattus norvegicus; HEK293. It is filed as functional, cell-based. The method in brief: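 Stable A293 (human kidney) cells were transfected with α1, β2 and γ2 cDNAs and selected 2 weeks in 1 mg/mL G418; Northern-positive cells were used. Whole-cell patch clamp used a pipette solution of CsCl/EGTA/MgCl2/ATP/Hepes at pH 7.3 and an external normal saline at pH 7.2. GABA with or without drug was applied by U-tube for 10 s. Holding potential was -60 mV, room temperature.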

For assay [4], the target named is GABA A receptor alpha-6/beta-2/gamma-2 (Rattus norvegicus) (UniProt P18508+P30191+P63138). Briefly: Displacement of [3H]-Ro- 15-4513 from alpha-6 beta2 gamma2 subunits of Rat GABA-A receptor expressed in Sf-9 insect cell membrane. The essentials: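 Sf-9 cells co-infected with baculoviruses for α6, β2 and γ2 subunits at an MOI of 3 pfu and harvested at 60 h. Membranes were made by homogenising in normal saline, then spun at 1000g and 40000g. Binding used 6 nM [3H]Ro 15-4513 with varying test ligand concentrations in normal saline, 60 min at 4 °C. Bound label was separated on glass-fibre filters and counted by scintillation.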

In assay [5] the target is GABA-A receptor; anion channel. Briefly: Displacement of [3H]flunitrazepam from GABA-A benzodiazepine receptor of rat cortical membranes. In kind it is cell membranes, Membrane.

Chain of GABA A receptor alpha-6/beta-2/gamma-2 (P18508 whole entry): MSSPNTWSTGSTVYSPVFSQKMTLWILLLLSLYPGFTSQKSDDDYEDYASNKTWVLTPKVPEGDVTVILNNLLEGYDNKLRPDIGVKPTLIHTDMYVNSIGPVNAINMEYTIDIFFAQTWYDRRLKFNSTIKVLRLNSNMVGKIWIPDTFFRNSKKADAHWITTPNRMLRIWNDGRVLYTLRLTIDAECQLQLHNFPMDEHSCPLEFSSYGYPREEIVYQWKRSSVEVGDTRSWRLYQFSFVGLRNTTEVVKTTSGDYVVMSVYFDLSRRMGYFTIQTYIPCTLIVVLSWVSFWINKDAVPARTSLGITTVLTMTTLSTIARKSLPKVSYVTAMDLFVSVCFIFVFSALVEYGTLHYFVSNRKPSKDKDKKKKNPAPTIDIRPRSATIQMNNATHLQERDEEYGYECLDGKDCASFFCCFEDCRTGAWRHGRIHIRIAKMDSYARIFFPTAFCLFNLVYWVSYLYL
Chain of GABA A receptor alpha-6/beta-2/gamma-2 (P30191 whole entry): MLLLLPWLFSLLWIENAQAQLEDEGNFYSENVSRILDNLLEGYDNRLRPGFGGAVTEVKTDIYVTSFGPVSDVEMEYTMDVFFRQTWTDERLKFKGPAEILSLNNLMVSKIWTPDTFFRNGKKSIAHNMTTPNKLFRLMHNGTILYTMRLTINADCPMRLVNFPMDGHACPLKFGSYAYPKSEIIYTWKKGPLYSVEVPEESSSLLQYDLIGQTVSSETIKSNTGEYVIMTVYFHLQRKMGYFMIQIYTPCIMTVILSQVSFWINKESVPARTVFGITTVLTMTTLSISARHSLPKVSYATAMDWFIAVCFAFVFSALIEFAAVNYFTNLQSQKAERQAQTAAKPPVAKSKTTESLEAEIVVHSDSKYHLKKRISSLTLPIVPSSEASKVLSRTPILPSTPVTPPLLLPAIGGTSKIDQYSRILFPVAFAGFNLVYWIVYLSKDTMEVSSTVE
Chain of GABA A receptor alpha-6/beta-2/gamma-2 (P63138 whole entry): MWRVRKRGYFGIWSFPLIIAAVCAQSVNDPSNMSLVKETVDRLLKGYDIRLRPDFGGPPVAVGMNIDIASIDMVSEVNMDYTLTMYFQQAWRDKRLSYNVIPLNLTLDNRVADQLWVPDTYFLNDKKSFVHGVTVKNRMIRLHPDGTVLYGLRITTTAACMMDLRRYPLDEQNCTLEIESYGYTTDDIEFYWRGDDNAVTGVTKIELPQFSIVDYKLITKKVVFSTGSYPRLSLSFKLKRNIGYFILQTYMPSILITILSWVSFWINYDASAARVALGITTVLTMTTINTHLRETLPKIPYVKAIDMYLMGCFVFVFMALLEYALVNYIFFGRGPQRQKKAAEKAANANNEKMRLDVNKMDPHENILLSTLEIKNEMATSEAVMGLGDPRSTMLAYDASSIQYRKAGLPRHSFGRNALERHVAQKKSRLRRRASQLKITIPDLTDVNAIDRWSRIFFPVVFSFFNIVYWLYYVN

Regarding `O=C1CCC2c3c(-c4noc(C5CC5)n4)ncn3-c3ccccc3N12` (stereo unspecified), in assay [1], the Ratio came out at 1.15. For the same compound, the Ki in assay [2] was determined as 13.2 nM. In addition, in assay [3], the Activity turned out to be 0.29.

Consider `CC1(C)CC(=O)N2Cc3c(-c4noc(C5CC5)n4)ncn3-c3cccc1c32`, for which the Ratio in assay [1] was determined as 0.75. Moreover, the figures for the Ki in assay [2] and in assay [5] were > 589 nM and 9.9 nM, respectively. The inhibition in assay [4] was 35%. In assay [3], the Activity worked out at 1.1.

For the compound `O=C1CC(c2ccccc2)c2cccc3c2N1Cc1c(-c2noc(C4CC4)n2)ncn1-3` (stereo unspecified), the Ratio in assay [1] stood at 0.88. The Ki in assay [2] was > 589 nM; in assay [5], 25 nM. For the same compound, in assay [4], the inhibition stood at 13.6%. The Activity in assay [3] was 0.88.

For the compound `CC(C)N1Cc2cccc3c2N(Cc2c(-c4noc(C5CC5)n4)ncn2-3)C1=O`, in assay [1], the Ratio was 0.41. The Ki was > 589 nM in assay [2] and 1.2 nM in assay [5]. In addition, the inhibition in assay [4] was 20.9%. The Activity in assay [3] is 0.65.

As to `CC(C)n1c(=O)c2c(-c3noc(C4CC4)n3)ncn2c2ccccc21` [PANADIPLON], in assay [2], affinity was put at a Ki of 603 nM. Further, the Activity in assay [3] was determined as 0.04.

In the case of `CN1Cc2cccc3c2N(Cc2c(-c4noc(C5CC5)n4)ncn2-3)C1=O`, the Ratio in assay [1] was found to be 0.08. Further, the figures for the Ki in assay [2] and in assay [5] were > 589 nM and 3.7 nM, respectively. In assay [4], this compound had an inhibition of 16.3%. This compound displayed an Activity in assay [3] of 0.5.

Regarding `O=C1CCc2cccc3c2N1Cc1c(-c2noc(C4CC4)n2)ncn1-3`, in assay [1], the Ratio came out at 0.09. The values for the Ki in assay [2] and in assay [5] were > 589 nM and 2.6 nM, respectively. Further, in assay [4], the inhibition was 0%. The same compound came in with an Activity in assay [3] of 0.07.

Take `CC(C)(C)OC(=O)N1CC(=O)N2Cc3c(-c4noc(C5CC5)n4)ncn3-c3cccc1c32`: the Ratio in assay [1] was determined as 0.63. In addition, the figures for the Ki in assay [2] and in assay [5] were > 589 nM and 579 nM, respectively. Also, the inhibition in assay [4] came to 13.5%. This compound also displayed an Activity in assay [3] of 0.6.

For the compound `COn1c(=O)n2c3c(cccc31)-n1cnc(-c3noc(C4CC4)n3)c1C2`, the Ratio in assay [1] stood at 0.68. Besides, the values for the Ki in assay [2] and in assay [5] were > 589 nM and 7.3 nM, respectively. This compound returned an inhibition in assay [4] of 36.4%. Besides, the Activity in assay [3] was 0.73.

In the case of `CN1C(=O)CN=C(c2ccccc2)c2cc(Cl)ccc21` [DIAZEPAM], in assay [3], the Activity came to 1.

In the case of `O=C1OCc2cccc3c2N1Cc1c(-c2noc(C4CC4)n2)ncn1-3`, the Ratio in assay [1] was 0.52. Also, the Ki is > 589 nM in assay [2] and 21 nM in assay [5]. Also, the inhibition in assay [4] worked out at 14.3%. Besides, the Activity in assay [3] was found to be 0.35.

For `O=C1CNc2cccc3c2N1Cc1c(-c2noc(C4CC4)n2)ncn1-3`, in assay [1], the Ratio is 0.58. Moreover, the Ki in assay [2] is > 589 nM; in assay [5], 19 nM. Further, the inhibition in assay [4] turned out to be 14.7%. This compound gave an Activity in assay [3] of 0.39.

`CN(C)C(=O)N1Cc2c(-c3noc(C4CC4)n3)ncn2-c2ccccc21` [PNU-91571]: the Ratio in assay [1] came out at 0.69. For the same compound, the Ki in assay [2] amounted to 13.2 nM. Besides, the Activity in assay [3] is 0.68.

`O=C1COc2cccc3c2N1Cc1c(-c2noc(C4CC4)n2)ncn1-3`: the Ratio in assay [1] was found to be 0.35. In addition, in assay [5], the Ki is 2 nM.
